# This is a sample that favours compounds with a hit; in the whole collection about 1.7% have one here.
# Pemphigus Ab inh – inhibitors of pemphigus antibody binding to human desmoglein-3. actives 0.48% (n = 310,000). AID 588358. P32926. DSG3-coupled beads, scFv-anti-DSG3-GFP binding, flow cytometry; active compounds read low. binding (percent of control), % at 10 µM;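 active = binding more than 3 SD below its plate's average and above zero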;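 also: hits lower antibody fragment binding to DSG3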
# Efflux pump mplx – antifungal efflux pump inhibition, Nile Red retention; S. cerevisiae Candida pump triplex; inhibition, % at 10 µM; actives 0.44% (n = 330,000); AID 485275;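 active = plate passing quality check with inhibition over a set limit, or well fluorescence over plate mean plus 4 SD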;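 also: Nile Red retained in pooled yeast measured as flow cytometry median fluorescence; higher means more Nile Red kept so more efflux inhibition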
# Neddylation inh – inhibitors of human cullin neddylation. AID 651699. inhibition, % at 25 µM. P61081+Q13564. TR-FRET cullin neddylation, biochemical. actives 0.58% (n = 360,000); in the data active = inhibition above about 36%
# Target sequence (P61081 whole entry, looked up): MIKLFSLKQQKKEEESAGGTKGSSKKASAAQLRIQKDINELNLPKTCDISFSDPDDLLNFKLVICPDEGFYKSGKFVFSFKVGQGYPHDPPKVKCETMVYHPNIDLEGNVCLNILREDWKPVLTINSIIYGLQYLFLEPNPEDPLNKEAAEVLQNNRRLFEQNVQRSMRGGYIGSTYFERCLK
# Target sequence (Q13564 whole entry, looked up): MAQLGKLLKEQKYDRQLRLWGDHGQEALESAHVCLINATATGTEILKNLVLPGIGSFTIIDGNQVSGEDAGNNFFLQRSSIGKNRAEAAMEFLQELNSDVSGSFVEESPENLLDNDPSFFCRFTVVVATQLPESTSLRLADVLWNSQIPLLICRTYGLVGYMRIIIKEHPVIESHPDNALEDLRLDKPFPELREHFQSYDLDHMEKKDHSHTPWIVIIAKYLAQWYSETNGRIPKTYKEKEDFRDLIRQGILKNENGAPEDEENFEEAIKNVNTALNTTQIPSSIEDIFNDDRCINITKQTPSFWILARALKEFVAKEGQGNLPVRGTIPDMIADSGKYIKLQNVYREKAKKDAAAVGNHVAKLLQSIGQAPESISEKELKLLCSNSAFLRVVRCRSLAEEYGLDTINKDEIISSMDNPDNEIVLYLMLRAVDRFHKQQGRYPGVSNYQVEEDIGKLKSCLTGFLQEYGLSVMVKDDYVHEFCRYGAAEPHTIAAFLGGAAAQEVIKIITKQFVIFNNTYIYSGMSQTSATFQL
# Arrestin-AP2 inh – blocks beta-arrestin peptide binding to AP2 adaptin. inhibition, % at 10 µM. FITC-arrestin peptide / GST-AP2 beads, flow cytometry; AP2 beta2 appendage carries R879A mutation. actives 0.31% (n = 340,000). AID 504490;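 active = inhibition above a set limit, near 3 SD of compounds lacking own fluorescence, cut at about 54% in these data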
#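 Measured by: flow cytometry, FL1 (488/535 nm); Material: AP2 appendage R879A on GSH beads; Evaluation: percent response; Timing: pre-incubation 12 min, peptide binding 1 h, room temperature; Also added: 50 nM FITC-arrestin peptide; Medium: PBS with 0.05% Tween 20 and 0.1% BSA.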
# Arr AP2 CP1 – blocks beta-arrestin peptide binding to human AP2; shares compounds with Arrestin-AP2 inh; GST-AP2 beads, FITC arrestin peptide binding, flow cytometry; GST-fused beta2-adaptin appendage, R879A mutant; inhibition, % at 10 µM; actives 2% (n = 1,300); AID 504908;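 active = inhibition above a set limit, roughly 3 SD of non-fluorescent compound noise, cut at about 38% in these data; inactive = inhibition at or below that limit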;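 also: loss of bead fluorescence from 50 nM FITC arrestin peptide bound to appendage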
# GST GSH counter – disrupts GST binding to glutathione beads, arrestin-AP2 artifact; shares compounds with Arrestin-AP2 inh; AID 588338; inhibition, % at 10 µM; actives 2% (n = 1,300); GST-fluorescein binding to GSH beads, fluorescence, counter-screen;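 active = inhibition above 50%, about 3 SD of the inhibition seen with non-fluorescent compounds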;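 also: fluorescein maleimide labelled GST captured on 4 micron glutathione beads; higher means more loss of bead fluorescence from quenching or blocked binding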
# Numbers stand for hits; 0 = inactive; ? = inconclusive; - = no result shown.
SMILES,Pemphigus Ab inh,Efflux pump mplx,Neddylation inh,Arrestin-AP2 inh,Arr AP2 CP1,GST GSH counter
COc1ccc(C(=O)C2CCCN(C(=O)C3=CCCC3)C2)cc1OC (centres undefined),0,0,0,59.4,0,-
O=C(COc1ccccc1F)Nc1nnc(-c2ccncc2)s1,-,0,-,0,-,-
COc1ccc(F)cc1C(=O)C1CCCN(Cc2cn(C)c3ccccc23)C1 (centres undefined),0,0,0,54.5,0,0
O=C(Nc1ccc(N2CCOCC2)cc1N1CCOCC1)c1ccc([N+](=O)[O-])cc1Cl,-,0,0,0,-,-
N#Cc1ccc(NC(=S)NC(=O)C2CC2)cc1,0,-,0,-,-,-
COc1ccc(CCNC(=O)CN2C(=O)NC3(CCCCC3C)C2=O)cc1 (centres undefined),0,0,0,0,-,-
O=C(N/N=C/c1cccn1-c1ccccc1)c1ccncc1,0,0,0,58.5,0,0
COC(=O)c1cc(OC)c(OC)cc1NC(=S)N1CCCC1,0,0,0,55.6,0,0
CCC(=O)Nc1c(C#N)c2nc3ccccc3nc2n1C1CCCCC1,0,0,0,75,0,0
CCOC(=O)CN1C(=O)NC2NC(=O)NC21 (centres undefined),0,0,0,79,0,0
CC(=O)N1C[C@H]2CON(C)[C@H]2C[C@H]1c1cccc(-c2cc(Cl)cc(Cl)c2)c1,0,-,0,-,-,-
C1=C(CCNc2nnnn2-c2ccccc2)CCCC1,-,0,0,54.7,0,0
O=S(=O)(c1ccc(SCCOc2cccc(Br)c2)nc1)N1CCCC1,?,0,0,0,-,-
Cc1ccc(C(=O)NC(NCc2ccco2)C(Cl)(Cl)Cl)cc1 (centres undefined),0,0,0,55,0,0
Cc1cc(N2CCCCC2)nc(-c2ccc(Br)cc2)n1,0,0,0,0,-,-
CN(C)N=Nc1ccc(S(=O)(=O)/N=C(\O)c2ccccc2)cc1,0,0,0,0,-,-
Cc1ccc(C)c(OCc2cc(C(=O)N3CCOCC3)no2)c1,0,0,0,0,-,-
C/C(CC(=O)Nc1ccc(Cl)cc1)=N\NC(=O)C(=O)N1CCCCC1,-,0,0,0,-,-
CSCCC(NC(=O)C1CCC(C)CC1)C(=O)OCC(=O)c1ccc(Cl)cc1 (centres undefined),3.8,0,0,106,0,0
Cc1cccc(NC(=O)Nc2cnccn2)c1C,0,0,0,0,0,0
CCc1ccccc1NC(=O)Nc1cccn(Cc2ccc(F)cc2)c1=O,0,0,0,58.2,0,0
CC(C)=CCCC(C)CN1CCC(n2nccc2NC(=O)c2cccnc2)CC1 (centres undefined),0,0,0,59.8,0,0
O=C(N/N=C/c1ccccc1)C(O)c1ccccc1 (centres undefined),0,0,0,0,-,-
CN(C)/C=C/C(=O)c1ncc(C(F)(F)F)cc1Cl,0,0,0,0,-,-
COc1ccccc1CCNC(=O)c1ccc(NC(=O)CC2SC(N3CCCC3)=NC2=O)cc1 (centres undefined),0,0,0,0,-,-
SMILES,Pemphigus Ab inh,Efflux pump mplx,Neddylation inh,Arrestin-AP2 inh,Arr AP2 CP1,GST GSH counter
CC1CN(C(=O)COc2ccc3ccccc3c2Br)CC(C)O1 (centres undefined),0,0,0,67,0,0
Nc1c(C(=O)NCc2cccs2)nnn1CC(=O)Nc1cccc(Cl)c1,0,0,0,99,0,0
COc1ccc(/C=C/C(=O)OCC(=O)NC2CCCC(C)C2C)c(OC)c1 (centres undefined),0,0,0,64,0,0
CC(C)CC(NC(=O)C1CCC(C)CC1)C(=O)Nc1ccc2c(c1)OCCO2 (centres undefined),0,0,0,0,-,-
COc1cc2c(cc1NC(=O)CSc1ccc(C)cc1)oc1ccccc12,0,0,0,0,0,0
N#Cc1c(C(F)(F)F)cc(Cc2ccccc2)nc1SCC(=O)NCC(=O)O,-,0,0,0,-,-
Cc1ccc(-c2nnn(CC(=O)N(CC(=O)NC3CCCC3)c3cccc(F)c3)n2)o1,0,0,0,0,-,-
O=C(CNCc1ccc(Cl)cc1)N1CCc2ccccc2C1,0,0,0,0,-,-
CCCC(=O)N(Cc1cc(=O)[nH]c2ccccc12)c1ccccc1C,0,0,0,61,0,0
COc1ccc(CCC(C)NC2CCCCCCC2)cc1 (centres undefined),0,0,0,64,0,0
COc1cc2c(cc1NC(=O)COC(=O)c1ccc(C(C)(C)C)cc1)oc1ccccc12,0,0,0,0,0,0
CCCOc1ccc(C2C(C(=O)c3ccc(C)o3)=C(O)C(=O)N2Cc2ccco2)cc1OCC (centres undefined),0,0,0,64,0,0
CCOc1ncccc1C(=O)NCc1ccc(C)cc1,0,0,0,0,-,-
COc1cc2c(cc1NC(=O)COc1ccccc1OC)oc1ccccc12,0,0,0,0,0,0
COc1cc2c(cc1NC(=O)C(C)Sc1ccc(C)cc1)oc1ccccc12 (centres undefined),0,0,0,0,0,-
CCNC(=O)/C(C#N)=C/c1c(N2CCN(Cc3ccc4c(c3)OCO4)CC2)nc2c(C)cccn2c1=O,0,0,0,57,0,0
O=C(NCc1ccco1)c1cc(S(=O)(=O)N2CCCC2)ccc1Cl,0,0,0,54,0,0
CC(=O)N(Cc1cc(=O)[nH]c2ccccc12)c1ccccc1C,0,0,0,0,-,-
COc1ccc(-c2nn(-c3ccccc3)cc2/C=C(\C#N)S(=O)(=O)c2ccccc2)cc1OC,0,0,-,78,0,0
Cc1ccccc1NC(=O)Nc1cnccn1,0,0,0,0,0,0
CCOC(=O)c1cc2c(nc1NC(=S)NCc1ccccc1)CCCC2,0,0,0,103,0,0
COc1cccc(C2C(C#N)=C(N)OC(C(C)(C)C)=C2C#N)c1 (centres undefined),0,0,0,92.8,0,0
CCc1ccc(NC(=O)C2CCN(S(=O)(=O)c3c(C)noc3/C=C/N(C)C)CC2)cc1,0,0,0,54.7,0,0
CC1CN(C(=O)c2ccc(NS(=O)(=O)c3ccc(F)c(F)c3)cc2)CC(C)O1 (centres undefined),0,0,0,56.2,0,0
O=C(CSc1nnnn1-c1ccccc1F)Nc1nc2ccccc2s1,0,0,0,0,-,-
CCOc1ccc(-n2cc(C(=O)N3CCC(C)CC3)c3cc(OC)c(OC)cc3c2=O)cc1,0,0,0,56,0,0
CCCCN(C)CCNS(=O)(=O)c1ccc2c(c1)n(C)c(=O)c(=O)n2C,0,0,0,0,-,-

# Bioassay records: PubChem, several laboratories
